Laboratory results published in ChEMBL document CHEMBL2086354, “Testing the promiscuity of commercial kinase inhibitors against the AGC kinase group using a split-luciferase screen” (J Med Chem, 2012).
The source made the active and inactive calls. No cut-off for these calls is given here.

Columns and labels:
[1] = biological target: T1, cAMP-dependent protein kinase catalytic subunit PRKX (Homo sapiens) (UniProt P51817); test: Inhibition of PRKX at 10 uM by luciferase assay
T1 sequence (whole entry): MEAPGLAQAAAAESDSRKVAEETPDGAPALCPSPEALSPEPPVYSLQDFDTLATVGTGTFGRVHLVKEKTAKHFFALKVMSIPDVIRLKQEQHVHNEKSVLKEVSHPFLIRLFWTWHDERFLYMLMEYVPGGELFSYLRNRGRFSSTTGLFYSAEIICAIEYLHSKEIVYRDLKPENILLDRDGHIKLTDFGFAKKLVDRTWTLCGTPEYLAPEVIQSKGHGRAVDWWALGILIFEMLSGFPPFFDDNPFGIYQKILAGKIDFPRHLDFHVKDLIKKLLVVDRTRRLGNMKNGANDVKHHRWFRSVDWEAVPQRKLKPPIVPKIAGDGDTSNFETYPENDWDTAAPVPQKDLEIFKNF
In short: (§1)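 Cell-free split-luciferase competitive binding assay. Cfluc-kinase fusion mRNA was co-translated with Fos-Nfluc mRNA in rabbit reticulocyte lysate at 30 °C for 90 min, frozen at −80 °C overnight and thawed on ice. Lysate held tracer 2 at 120 nM final and inhibitor at 10 μM final (DMSO), 1 h at room temperature. Luciferin reagent was added and luminescence read (1 s integration), in duplicate.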

[2] = biological target: Protein kinase C delta type (Homo sapiens) (UniProt Q05655); test: Inhibition of Protein kinase C delta type at 10 uM by luciferase assay
In short: (§2)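 Cell-free split-firefly-luciferase competitive binding assay: Cfluc-kinase fusion mRNA co-translated with Fos-Nfluc mRNA in rabbit reticulocyte lysate, 30 °C for 90 min, then frozen at −80 °C and thawed on ice. Luminescence read after luciferin reagent, in duplicate. Percent inhibition = 1 − (background-subtracted signal ÷ DMSO positive control).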

[3] = biological target: T2, Protein kinase C epsilon type (Homo sapiens) (UniProt Q02156); test: Inhibition of Protein kinase C epsilon type at 10 uM by luciferase assay; in short: as §2
T2 sequence (whole entry): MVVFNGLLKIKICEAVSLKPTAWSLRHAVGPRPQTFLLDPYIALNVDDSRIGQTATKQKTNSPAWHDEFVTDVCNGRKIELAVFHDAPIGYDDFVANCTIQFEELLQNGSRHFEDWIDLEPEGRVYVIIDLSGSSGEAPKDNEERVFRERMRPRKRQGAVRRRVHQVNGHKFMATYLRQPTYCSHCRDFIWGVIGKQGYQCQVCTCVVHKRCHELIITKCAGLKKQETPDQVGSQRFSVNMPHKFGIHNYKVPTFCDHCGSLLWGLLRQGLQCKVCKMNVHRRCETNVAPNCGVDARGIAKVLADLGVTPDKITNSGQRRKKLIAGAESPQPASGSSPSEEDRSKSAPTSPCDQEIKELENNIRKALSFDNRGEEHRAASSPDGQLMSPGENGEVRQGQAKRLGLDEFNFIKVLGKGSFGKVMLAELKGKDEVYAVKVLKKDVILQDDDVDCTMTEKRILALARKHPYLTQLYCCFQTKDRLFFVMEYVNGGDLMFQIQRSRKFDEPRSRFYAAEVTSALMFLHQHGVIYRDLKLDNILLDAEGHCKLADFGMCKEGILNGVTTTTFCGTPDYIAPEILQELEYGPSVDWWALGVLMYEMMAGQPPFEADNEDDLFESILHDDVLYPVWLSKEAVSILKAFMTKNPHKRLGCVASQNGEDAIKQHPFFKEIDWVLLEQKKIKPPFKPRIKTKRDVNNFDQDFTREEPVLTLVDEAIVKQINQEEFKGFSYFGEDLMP

[4] = biological target: Protein kinase C gamma type (Homo sapiens) (UniProt P05129); test: Inhibition of Protein kinase C gamma type at 10 uM by luciferase assay; in short: as §2
[5] = biological target: Protein kinase C eta type (Homo sapiens) (UniProt P24723); test: Inhibition of Protein kinase C eta type at 10 uM by luciferase assay; in short: as §1
[6] = biological target: Protein kinase C theta type (Homo sapiens) (UniProt Q04759); test: Inhibition of Protein kinase C theta type at 10 uM by luciferase assay; in short: as §1
[7] = biological target: Serine/threonine-protein kinase 32B (Homo sapiens) (UniProt Q9NY57); test: Inhibition of STK32B at 10 uM by luciferase assay; in short: as §1
[8] = biological target: T3, Myotonin-protein kinase (Homo sapiens) (UniProt Q09013); test: Inhibition of DMPK at 10 uM by luciferase assay; in short: as §1
T3 sequence (whole entry): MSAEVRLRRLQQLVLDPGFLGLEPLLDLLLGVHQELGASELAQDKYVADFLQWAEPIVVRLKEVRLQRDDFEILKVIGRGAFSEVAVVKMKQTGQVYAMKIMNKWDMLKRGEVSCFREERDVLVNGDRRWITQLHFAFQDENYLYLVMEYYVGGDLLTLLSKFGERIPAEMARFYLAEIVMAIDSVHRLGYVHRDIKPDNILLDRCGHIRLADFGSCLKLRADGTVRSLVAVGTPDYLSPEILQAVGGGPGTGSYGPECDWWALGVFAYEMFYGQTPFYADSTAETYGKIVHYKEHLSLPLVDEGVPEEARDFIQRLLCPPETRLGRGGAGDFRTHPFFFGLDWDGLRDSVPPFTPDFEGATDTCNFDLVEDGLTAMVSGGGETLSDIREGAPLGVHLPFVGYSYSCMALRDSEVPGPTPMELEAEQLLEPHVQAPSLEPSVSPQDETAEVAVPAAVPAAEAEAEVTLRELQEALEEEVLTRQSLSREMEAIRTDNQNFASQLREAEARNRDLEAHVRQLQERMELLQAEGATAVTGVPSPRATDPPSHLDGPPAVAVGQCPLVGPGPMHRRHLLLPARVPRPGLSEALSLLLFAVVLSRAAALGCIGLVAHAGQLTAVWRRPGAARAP

[9] = Inhibition of Protein kinase A at 10 uM by luciferase assay; in short: as §1
[10] = biological target: RAC-alpha serine/threonine-protein kinase (Homo sapiens) (UniProt P31749); test: Inhibition of AKT1 at 10 uM by luciferase assay; in short: as §2
[11] = biological target: RAC-beta serine/threonine-protein kinase (Homo sapiens) (UniProt P31751); test: Inhibition of AKT2 at 10 uM by luciferase assay; in short: as §2
[12] = biological target: RAC-gamma serine/threonine-protein kinase (Homo sapiens) (UniProt Q9Y243); test: Inhibition of AKT3 at 10 uM by luciferase assay; in short: as §2
[13] = biological target: T4, Serine/threonine-protein kinase Sgk2 (Homo sapiens) (UniProt Q9HBY8); test: Inhibition of SGK2 at 10 uM by luciferase assay; in short: as §1
T4 sequence (whole entry): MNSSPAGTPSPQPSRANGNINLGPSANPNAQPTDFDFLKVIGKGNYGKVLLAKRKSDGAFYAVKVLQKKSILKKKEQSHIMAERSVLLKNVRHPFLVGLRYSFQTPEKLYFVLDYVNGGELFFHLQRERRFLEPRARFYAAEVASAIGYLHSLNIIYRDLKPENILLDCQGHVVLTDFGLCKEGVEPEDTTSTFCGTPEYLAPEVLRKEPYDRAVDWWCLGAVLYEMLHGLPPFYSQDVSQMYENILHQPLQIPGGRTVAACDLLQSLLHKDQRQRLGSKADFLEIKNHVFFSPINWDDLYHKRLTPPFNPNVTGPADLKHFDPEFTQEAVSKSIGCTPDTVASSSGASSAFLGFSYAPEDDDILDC

[14] = biological target: T5, Serine/threonine-protein kinase Sgk3 (Homo sapiens) (UniProt Q96BR1); test: Inhibition of SGK3 at 10 uM by luciferase assay; in short: as §1
T5 sequence (whole entry): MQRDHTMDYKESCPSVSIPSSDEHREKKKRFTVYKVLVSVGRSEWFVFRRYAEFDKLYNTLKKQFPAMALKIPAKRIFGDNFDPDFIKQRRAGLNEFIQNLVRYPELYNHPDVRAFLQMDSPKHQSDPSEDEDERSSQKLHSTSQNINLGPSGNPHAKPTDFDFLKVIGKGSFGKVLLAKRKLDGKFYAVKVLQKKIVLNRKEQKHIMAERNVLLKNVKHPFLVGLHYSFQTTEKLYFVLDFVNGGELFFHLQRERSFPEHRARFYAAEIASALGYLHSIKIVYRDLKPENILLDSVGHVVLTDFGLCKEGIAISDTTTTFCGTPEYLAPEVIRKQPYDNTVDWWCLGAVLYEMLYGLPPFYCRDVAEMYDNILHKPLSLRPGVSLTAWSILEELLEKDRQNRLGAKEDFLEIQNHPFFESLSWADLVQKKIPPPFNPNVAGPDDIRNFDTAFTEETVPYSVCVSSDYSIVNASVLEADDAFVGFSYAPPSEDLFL

[15] = biological target: Aurora kinase B (Homo sapiens) (UniProt Q96GD4); test: Inhibition of Aurora kinase B at 10 uM by luciferase assay; in short: as §1
[16] = biological target: T6, Aurora kinase C (Homo sapiens) (UniProt Q9UQB9); test: Inhibition of Aurora kinase C at 10 uM by luciferase assay; in short: as §1
T6 sequence (whole entry): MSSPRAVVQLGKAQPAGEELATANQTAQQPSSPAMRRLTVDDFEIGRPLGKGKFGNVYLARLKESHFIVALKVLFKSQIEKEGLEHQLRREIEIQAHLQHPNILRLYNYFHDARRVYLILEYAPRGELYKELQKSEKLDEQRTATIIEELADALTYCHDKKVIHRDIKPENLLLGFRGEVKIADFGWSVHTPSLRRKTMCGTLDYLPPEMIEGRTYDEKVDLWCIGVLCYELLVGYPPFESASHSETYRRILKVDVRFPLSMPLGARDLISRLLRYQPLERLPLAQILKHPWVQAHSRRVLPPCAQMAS

Sequence of Protein kinase C theta type (Homo sapiens) (Q04759 whole entry, looked up): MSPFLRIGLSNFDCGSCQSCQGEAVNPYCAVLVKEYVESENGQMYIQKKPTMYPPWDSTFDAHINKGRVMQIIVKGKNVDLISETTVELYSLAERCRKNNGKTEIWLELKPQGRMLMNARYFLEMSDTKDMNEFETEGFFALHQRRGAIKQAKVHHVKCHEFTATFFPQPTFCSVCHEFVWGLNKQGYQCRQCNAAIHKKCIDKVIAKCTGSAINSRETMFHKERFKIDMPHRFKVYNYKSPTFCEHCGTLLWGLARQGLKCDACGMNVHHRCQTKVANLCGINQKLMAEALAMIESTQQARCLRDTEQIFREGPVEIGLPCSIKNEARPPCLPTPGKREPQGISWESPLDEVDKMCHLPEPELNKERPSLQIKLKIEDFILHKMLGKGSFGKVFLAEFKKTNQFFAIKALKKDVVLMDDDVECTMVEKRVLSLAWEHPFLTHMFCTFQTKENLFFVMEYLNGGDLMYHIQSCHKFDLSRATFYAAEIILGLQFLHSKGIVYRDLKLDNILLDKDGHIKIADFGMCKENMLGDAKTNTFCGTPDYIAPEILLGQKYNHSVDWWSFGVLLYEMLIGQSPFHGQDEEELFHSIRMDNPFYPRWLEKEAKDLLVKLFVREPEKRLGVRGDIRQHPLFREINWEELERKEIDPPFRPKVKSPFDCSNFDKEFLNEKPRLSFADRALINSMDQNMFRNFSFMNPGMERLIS
Sequence of Aurora kinase B (Homo sapiens) (Q96GD4 whole entry): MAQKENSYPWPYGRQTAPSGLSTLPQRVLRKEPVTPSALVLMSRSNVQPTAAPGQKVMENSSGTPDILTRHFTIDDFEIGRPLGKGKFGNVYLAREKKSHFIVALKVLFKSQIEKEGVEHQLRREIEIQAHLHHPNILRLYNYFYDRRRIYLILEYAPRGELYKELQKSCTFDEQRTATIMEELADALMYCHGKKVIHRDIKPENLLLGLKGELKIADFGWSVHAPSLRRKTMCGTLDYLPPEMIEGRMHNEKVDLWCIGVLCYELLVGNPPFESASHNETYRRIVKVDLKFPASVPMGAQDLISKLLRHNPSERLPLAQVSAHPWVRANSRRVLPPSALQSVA
Sequence of Protein kinase C eta type (Homo sapiens) (P24723 whole entry): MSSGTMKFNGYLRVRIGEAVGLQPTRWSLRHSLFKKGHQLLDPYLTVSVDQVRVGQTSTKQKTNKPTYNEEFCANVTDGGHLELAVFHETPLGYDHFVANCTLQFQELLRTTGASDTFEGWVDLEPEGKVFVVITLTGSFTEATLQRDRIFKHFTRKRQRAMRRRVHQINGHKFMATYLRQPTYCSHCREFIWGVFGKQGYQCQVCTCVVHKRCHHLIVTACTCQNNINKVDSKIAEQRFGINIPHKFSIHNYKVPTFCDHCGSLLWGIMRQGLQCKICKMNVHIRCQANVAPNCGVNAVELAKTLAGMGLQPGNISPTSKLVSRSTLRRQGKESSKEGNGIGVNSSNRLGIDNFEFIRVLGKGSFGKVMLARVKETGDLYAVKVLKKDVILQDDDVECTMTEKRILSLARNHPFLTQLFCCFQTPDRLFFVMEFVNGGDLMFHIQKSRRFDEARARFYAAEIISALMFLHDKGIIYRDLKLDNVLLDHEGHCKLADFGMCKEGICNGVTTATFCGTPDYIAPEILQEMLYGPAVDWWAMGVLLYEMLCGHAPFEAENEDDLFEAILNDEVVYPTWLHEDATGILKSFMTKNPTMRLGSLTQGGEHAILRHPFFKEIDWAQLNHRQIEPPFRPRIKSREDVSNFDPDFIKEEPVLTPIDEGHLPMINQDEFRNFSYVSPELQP
Sequence of Serine/threonine-protein kinase 32B (Homo sapiens) (Q9NY57 whole entry): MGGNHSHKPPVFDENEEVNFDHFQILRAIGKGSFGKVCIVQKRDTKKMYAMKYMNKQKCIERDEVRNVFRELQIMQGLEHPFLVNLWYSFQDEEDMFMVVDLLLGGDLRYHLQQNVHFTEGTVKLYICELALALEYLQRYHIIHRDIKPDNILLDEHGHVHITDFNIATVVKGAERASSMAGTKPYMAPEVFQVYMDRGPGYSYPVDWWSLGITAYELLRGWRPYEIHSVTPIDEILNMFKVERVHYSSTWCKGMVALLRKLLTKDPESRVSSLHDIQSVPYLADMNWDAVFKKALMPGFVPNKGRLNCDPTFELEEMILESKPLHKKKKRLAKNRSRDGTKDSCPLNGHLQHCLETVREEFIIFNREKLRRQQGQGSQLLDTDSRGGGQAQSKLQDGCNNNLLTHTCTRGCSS
Sequence of RAC-alpha serine/threonine-protein kinase (Homo sapiens) (P31749 whole entry): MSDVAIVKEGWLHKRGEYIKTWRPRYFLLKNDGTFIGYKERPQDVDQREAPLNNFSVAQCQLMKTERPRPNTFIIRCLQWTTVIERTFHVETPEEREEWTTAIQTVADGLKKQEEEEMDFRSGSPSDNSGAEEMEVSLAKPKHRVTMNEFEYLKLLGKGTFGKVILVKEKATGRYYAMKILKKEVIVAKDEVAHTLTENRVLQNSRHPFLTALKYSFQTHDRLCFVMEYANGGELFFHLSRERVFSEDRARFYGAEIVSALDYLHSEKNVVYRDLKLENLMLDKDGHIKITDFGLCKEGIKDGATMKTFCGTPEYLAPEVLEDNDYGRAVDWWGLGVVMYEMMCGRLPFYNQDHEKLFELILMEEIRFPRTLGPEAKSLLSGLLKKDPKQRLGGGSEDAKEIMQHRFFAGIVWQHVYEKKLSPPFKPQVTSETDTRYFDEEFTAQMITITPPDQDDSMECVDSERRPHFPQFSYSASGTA
Sequence of RAC-beta serine/threonine-protein kinase (Homo sapiens) (P31751 whole entry): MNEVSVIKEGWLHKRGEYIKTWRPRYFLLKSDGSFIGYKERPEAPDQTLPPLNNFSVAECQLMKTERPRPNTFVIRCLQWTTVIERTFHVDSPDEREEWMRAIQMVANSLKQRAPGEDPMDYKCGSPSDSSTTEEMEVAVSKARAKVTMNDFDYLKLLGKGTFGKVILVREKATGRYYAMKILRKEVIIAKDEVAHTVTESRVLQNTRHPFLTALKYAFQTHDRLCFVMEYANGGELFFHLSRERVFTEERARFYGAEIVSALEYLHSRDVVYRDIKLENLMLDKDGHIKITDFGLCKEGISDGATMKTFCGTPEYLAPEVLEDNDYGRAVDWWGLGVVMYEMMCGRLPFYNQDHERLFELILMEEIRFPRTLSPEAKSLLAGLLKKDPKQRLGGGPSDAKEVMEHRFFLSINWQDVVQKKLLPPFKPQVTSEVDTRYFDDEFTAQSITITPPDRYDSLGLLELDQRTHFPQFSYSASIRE
Sequence of RAC-gamma serine/threonine-protein kinase (Homo sapiens) (Q9Y243 whole entry): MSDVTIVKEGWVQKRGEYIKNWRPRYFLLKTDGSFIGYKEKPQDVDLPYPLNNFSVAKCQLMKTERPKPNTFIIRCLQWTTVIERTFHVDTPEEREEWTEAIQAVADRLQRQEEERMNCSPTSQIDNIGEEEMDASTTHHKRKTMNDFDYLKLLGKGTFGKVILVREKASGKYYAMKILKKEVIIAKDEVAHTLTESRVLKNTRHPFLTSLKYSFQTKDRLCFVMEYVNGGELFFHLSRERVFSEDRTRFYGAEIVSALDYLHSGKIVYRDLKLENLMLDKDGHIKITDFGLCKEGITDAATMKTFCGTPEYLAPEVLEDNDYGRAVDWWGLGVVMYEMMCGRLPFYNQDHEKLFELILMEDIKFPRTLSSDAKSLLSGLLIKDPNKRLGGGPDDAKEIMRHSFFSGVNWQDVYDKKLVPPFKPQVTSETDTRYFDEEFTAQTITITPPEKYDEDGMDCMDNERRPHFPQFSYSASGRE
Sequence of Protein kinase C delta type (Homo sapiens) (Q05655 whole entry, looked up, the tested form may be a part): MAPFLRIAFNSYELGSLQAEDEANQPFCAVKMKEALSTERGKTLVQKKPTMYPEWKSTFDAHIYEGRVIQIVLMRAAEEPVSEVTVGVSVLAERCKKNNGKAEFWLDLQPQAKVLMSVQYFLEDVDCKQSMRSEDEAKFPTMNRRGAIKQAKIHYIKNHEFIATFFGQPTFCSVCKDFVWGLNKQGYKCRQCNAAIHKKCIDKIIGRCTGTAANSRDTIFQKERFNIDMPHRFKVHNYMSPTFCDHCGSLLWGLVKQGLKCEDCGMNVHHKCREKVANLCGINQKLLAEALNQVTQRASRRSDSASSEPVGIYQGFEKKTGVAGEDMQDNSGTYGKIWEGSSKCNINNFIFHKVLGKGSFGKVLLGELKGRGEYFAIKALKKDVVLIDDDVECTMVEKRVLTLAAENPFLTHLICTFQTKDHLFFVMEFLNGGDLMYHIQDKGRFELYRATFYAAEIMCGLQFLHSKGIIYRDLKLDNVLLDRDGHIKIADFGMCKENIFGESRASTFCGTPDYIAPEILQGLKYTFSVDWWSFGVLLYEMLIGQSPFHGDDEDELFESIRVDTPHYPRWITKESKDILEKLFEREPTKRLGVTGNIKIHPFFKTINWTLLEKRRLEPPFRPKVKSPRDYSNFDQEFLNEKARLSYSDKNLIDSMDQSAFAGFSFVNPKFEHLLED

O=S(=O)(c1cccc2c(Cl)cccc12)N1CCCNCC1
inhibition [1]: inactive

Cn1cc(C2=C(c3cn(CCCSC(=N)N)c4ccccc34)C(=O)NC2=O)c2ccccc21
inhibition [2]: 47% | inhibition [3]: 47% | inhibition [4]: 47% | inhibition [5]: 47% | inhibition [6]: 47%

CO[C@@H]1[C@H](N(C)C(=O)c2ccccc2)C[C@H]2O[C@]1(C)n1c3ccccc3c3c4c(c5c6ccccc6n2c5c31)C(=O)NC4
inhibition [7]: Active

Cc1ccc(-c2nn(C(C)(C)C)c3ncnc(N)c23)cc1
inhibition [7]: > 40% | inhibition [8]: 32% | inhibition [9]: 19%

Fc1ccc(Cl)cc1-c1nc(Nc2ccncc2)c2nccnc2n1
inhibition [10]: > 25% | inhibition [11]: > 25% | inhibition [12]: > 25% | inhibition [3]: > 25% | inhibition [5]: > 25% | inhibition [6]: > 25%

O=S(=O)(NCCNC/C=C/c1ccc(Br)cc1)c1cccc2cnccc12
inhibition [13]: 20% | inhibition [14]: 20% | inhibition [9]: > 65% | inhibition [5]: 20% | inhibition [6]: 20% | inhibition [1]: > 65%

NC(=O)Nc1sc(-c2ccc(F)cc2)cc1C(N)=O
inhibition [15]: > 25% | inhibition [16]: > 25% | inhibition [5]: Active

COc1cc2ncn(-c3cc(OCc4ccccc4C(F)(F)F)c(C(N)=O)s3)c2cc1OC
inhibition [15]: > 25% | inhibition [16]: > 25%

C[C@@H](N)[C@H]1CC[C@H](C(=O)Nc2ccncc2)CC1
inhibition [1]: Active

O=C1NC(=O)c2cc(Nc3ccc(F)cc3)c(Nc3ccc(F)cc3)cc21
inhibition [8]: 30% | inhibition [4]: 22%

COc1cc2c(Nc3ccc(NC(=O)c4ccccc4)cc3)ncnc2cc1OCCCN1CCOCC1
inhibition [15]: > 50% | inhibition [16]: > 50%

O=C1NC(=O)c2c1c1c3ccccc3[nH]c1c1[nH]c3ccccc3c21
inhibition [10]: inactive | inhibition [11]: inactive | inhibition [12]: inactive | inhibition [2]: inactive | inhibition [3]: inactive | inhibition [4]: inactive

O=S(=O)(c1cccc2cnccc12)N1CCCNCC1
inhibition [9]: Active | inhibition [1]: Active

O=C1NC(=O)c2c1c1c3ccccc3n3c1c1c2c2ccccc2n1C1CCC3O1
inhibition [13]: > 60%

O=C(c1ccc(Nc2nccc(-c3cc4ccccc4s3)n2)cc1)N1CCC(N2CCCC2)CC1
inhibition [13]: > 60% | inhibition [14]: > 60% | inhibition [15]: > 29% | inhibition [3]: > 29% | inhibition [5]: 83% | inhibition [6]: > 29% | inhibition [1]: > 29%

O=S(=O)(c1cccc2c(O)nccc12)N1CCCNCC1
inhibition [1]: Active

CC(C)(C)n1nc(-c2ccc(Cl)cc2)c2c(N)ncnc21
inhibition [7]: > 40% | inhibition [8]: 32% | inhibition [9]: 19%

Cc1[nH]c(/C=C2\C(=O)Nc3ccc(S(=O)(=O)Cc4c(Cl)cccc4Cl)cc32)c(C)c1C(=O)N1CCC[C@@H]1CN1CCCC1
inhibition [15]: > 25% | inhibition [16]: > 25%

CN(C)CCCn1cc(C2=C(c3c[nH]c4ccccc34)C(=O)NC2=O)c2ccccc21
inhibition [4]: inactive | inhibition [5]: inactive | inhibition [6]: inactive
